Measurements from ChEMBL document CHEMBL4715682, “Potent trifluoromethoxy, trifluoromethylsulfonyl, trifluoromethylthio and pentafluorosulfanyl containing (1,3,4-oxadiazol-2-yl)benzamides against drug-resistant Gram-positive bacteria” (RSC Med Chem, 2020).
Converted amounts (≈) assume the structure as drawn. The source made the active and inactive calls. No cut-off for these calls is given here.

Columns and labels:
Assay type in all cases: functional
Enterococcus faecalis [1] = test: Antibacterial activity against vancomycin- resistant Enterococcus faecalis ATCC 51299 assessed as inhibition of visible bacterial growth incubated for 18 to 20 hrs by CLSI method; details: time 18-20 hrs
Procedure, shortened: (§1)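 CLSI broth microdilution. Strains grown aerobically overnight on tryptic soy agar at 37 °C, adjusted to 0.5 McFarland and diluted in cation-adjusted Mueller–Hinton broth to about 5×10^5 CFU/mL. Compounds and control drugs serially diluted across the plate. Incubated aerobically at 37 °C for 18-20 h. MIC is the lowest concentration with no visible growth.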

Staphylococcus aureus [2] = test: Antibacterial activity against methicillin-resistant Staphylococcus aureus USA400 infected in mouse J774 cells assessed as log reduction in intracellular growth at 8 ug/ml incubated for 18 to 22 hrs; details: dose 8.0 µg/ml, time 18-22 hrs
Procedure, shortened: (§2)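 J774 murine macrophages grown in DMEM with 10% FBS at 37 °C, 5% CO2. Cells infected with MRSA USA400 at MOI about 10:1 for 1 h, then washed with gentamicin to remove extracellular bacteria. Agents added at 8 or 16 μg/mL in triplicate, with DMSO vehicle control, for 24 h. Cells lysed with 0.1% Triton-X, lysates plated on tryptic soy agar, and CFU counted after 18-22 h at 37 °C. Analysed by two-way ANOVA with Dunnett's test.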

Staphylococcus aureus [3] = test: Antibacterial activity against methicillin-resistant Staphylococcus aureus NRS484 assessed as inhibition of visible bacterial growth incubated for 18 to 20 hrs by CLSI method; details: time 18-20 hrs; procedure, shortened: as §1
Enterococcus faecalis [4] = test: Antibacterial activity against vancomycin- resistant Enterococcus faecalis ATCC 700221 assessed as inhibition of visible bacterial growth incubated for 18 to 20 hrs by CLSI method; details: time 18-20 hrs; procedure, shortened: as §1
Staphylococcus aureus [5] = test: Antibacterial activity against methicillin-resistant Staphylococcus aureus USA400 infected in mouse J774 cells assessed as log reduction in intracellular growth at 16 ug/ml incubated for 18 to 22 hrs; details: dose 16.0 µg/ml, time 18-22 hrs; procedure, shortened: as §2
Streptococcus pneumoniae [6] = test: Antibacterial activity against […] Streptococcus pneumoniae ATCC 700677 assessed as inhibition of visible bacterial growth incubated for 18 to 20 hrs by CLSI method; details: time 18-20 hrs; procedure, shortened: as §1
Streptococcus pneumoniae [7] = test: Antibacterial activity against cephalosporin-resistant Streptococcus pneumoniae ATCC 51916 assessed as inhibition of visible bacterial growth incubated for 18 to 20 hrs by CLSI method; details: time 18-20 hrs; procedure, shortened: as §1
Staphylococcus aureus [8] = test: Bactericidal activity against methicillin-resistant Staphylococcus aureus ATCC 33592 assessed as reduction in bacterial growth incubated for 18 hrs by CLSI method
Listeria monocytogenes = test: Antibacterial activity against Listeria monocytogenes ATCC 19111 assessed as inhibition of visible bacterial growth incubated for 18 to 20 hrs by CLSI method; details: time 18-20 hrs
Procedure, shortened: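 Broth microdilution per CLSI. Strains grown aerobically overnight on TSA at 37 °C, suspended to 0.5 McFarland, diluted in CAMHB to about 5×10^5 CFU/mL. Agents serially diluted across plate; aerobic incubation 37 °C for 18-20 h. MIC = lowest concentration completely preventing visible growth.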

Staphylococcus aureus [9] = test: Antibacterial activity against methicillin-resistant Staphylococcus aureus ATCC 33592 assessed as inhibition of visible bacterial growth incubated for 18 to 20 hrs by CLSI method; details: time 18-20 hrs; procedure, shortened: as §1
Staphylococcus aureus [10] = test: Antibacterial activity against Staphylococcus aureus ATCC 25923 assessed as inhibition of visible bacterial growth incubated for 18 to 20 hrs by CLSI method; details: time 18-20 hrs; procedure, shortened: as §1

SMILES: CN[C@H](CC(C)C)C(=O)N[C@H]1C(=O)N[C@@H](CC(N)=O)C(=O)N[C@H]2C(=O)N[C@H]3C(=O)N[C@H](C(=O)N[C@H](C(=O)O)c4cc(O)cc(O)c4-c4cc3ccc4O)[C@H](O)c3ccc(c(Cl)c3)Oc3cc2cc(c3O[C@@H]2O[C@H](CO)[C@@H](O)[C@H](O)[C@H]2O[C@H]2C[C@](C)(N)[C@H](O)[C@H](C)O2)Oc2ccc(cc2Cl)[C@H]1O [VANCOMYCIN]
- MIC (Enterococcus faecalis [1]): 32 µg/mL (≈ 22.1 µM)
- Activity (Staphylococcus aureus [2]): inactive
- MIC (Staphylococcus aureus [3]): > 2 µg/mL
- MIC (Enterococcus faecalis [4]): > 64 µg/mL
- Activity (Staphylococcus aureus [5]): inactive
- MIC (Streptococcus pneumoniae [6]): 1 µg/mL (≈ 0.69 µM)
- MIC (Streptococcus pneumoniae [7]): 0.5 µg/mL (≈ 0.345 µM)
- MBC (Staphylococcus aureus [8]): 1 µg/mL (≈ 0.69 µM)
- MIC (Listeria monocytogenes): 0.5 µg/mL (≈ 0.345 µM)

SMILES: O=C(Nc1nnc(-c2cccs2)o1)c1ccc(C(F)(F)F)s1
- MIC (Staphylococcus aureus [9]): 2 µg/mL (≈ 5.79 µM)
- MIC (Staphylococcus aureus [10]): 4 µg/mL (≈ 11.6 µM)

SMILES: O=C(Nc1nnc(-c2cccs2)o1)c1cccc(C(F)(F)F)n1
- MIC (Staphylococcus aureus [9]): 16 µg/mL (≈ 47 µM)
- MIC (Staphylococcus aureus [10]): 16 µg/mL (≈ 47 µM)
